# PLC-gamma1 inh = PLC-gamma1 enzyme inhibitors, primary screen, biochemical, fluorescence, purified enzyme | AID 720700, 2013 | inhibition, % at 12.2 µM | fluorogenic substrate | actives 0.84% (n = 370,000) | 1-phosphatidylinositol 4,5-bisphosphate phosphodiesterase gamma-1 (Homo sapiens), P19174; in the data active means inhibition above about 9.5%
# ADAM10 inh = human ADAM10 inhibitors, primary screen, biochemical, QFRET, HTS | Disintegrin and metalloproteinase domain-containing protein 10 (Homo sapiens), O14672 | recombinant ADAM10, EDANS/DABCYL FRET peptide cleavage, 3 h | inhibition, % at 7 µM | actives 0.62% (n = 370,000);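 active means inhibition above a per-campaign cutoff equal to the mean of compounds falling between control-based bounds plus 3 SD, cut at about 20% in these data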;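 further: 0% = DMSO wells while the 100% control is not disclosed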
# Target sequence (O14672 214-748 limits assumed): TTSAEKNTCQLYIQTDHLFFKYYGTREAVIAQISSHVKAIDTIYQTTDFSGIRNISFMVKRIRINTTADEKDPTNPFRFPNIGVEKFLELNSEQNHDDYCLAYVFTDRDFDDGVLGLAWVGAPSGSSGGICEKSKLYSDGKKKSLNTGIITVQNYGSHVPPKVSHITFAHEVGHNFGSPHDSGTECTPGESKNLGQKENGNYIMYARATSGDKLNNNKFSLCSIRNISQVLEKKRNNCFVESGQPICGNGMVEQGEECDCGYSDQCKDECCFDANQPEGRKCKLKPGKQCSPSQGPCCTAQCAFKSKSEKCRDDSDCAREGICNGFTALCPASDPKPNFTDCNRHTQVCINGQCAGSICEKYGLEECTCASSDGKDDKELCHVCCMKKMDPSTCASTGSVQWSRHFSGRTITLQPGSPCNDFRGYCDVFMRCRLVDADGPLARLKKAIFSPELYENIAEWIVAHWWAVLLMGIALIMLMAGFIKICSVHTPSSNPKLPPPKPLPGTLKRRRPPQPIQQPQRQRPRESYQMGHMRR
# ADAM17 inh = ADAM17 inhibitors, primary screen, biochemical, QFRET | Disintegrin and metalloproteinase domain-containing protein 17 (Homo sapiens), P78536 | recombinant ADAM17, EDANS/DABCYL FRET peptide cleavage | actives 0.83% (n = 370,000) | inhibition, % at 6.95 µM | AID 720648, 2013;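 active means inhibition above the mean of compounds lying between control limits plus 3 SD, set per campaign, cut at about 8.5% in these data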;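 further: 0% = DMSO-only wells as the low control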
# PLC-beta3 inh = human PLC-beta3 inhibitors, primary screen, biochemical, fluorescence; Purified PLC-beta3, fluorogenic substrate; inhibition, % at 12.2 µM; 1-phosphatidylinositol 4,5-bisphosphate phosphodiesterase beta-3 (Homo sapiens), Q01970; actives 0.18% (n = 370,000); in the data active means inhibition above about 11%;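 further: 0% = median of compound wells on plate and 100% = full blocker control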
# DDE Tn7 FP inh = inhibitors of Tn7 peptide binding to fibrin DD(E), primary screen, biochemical, fluorescence polarization, human fibrin, Tn7 probe; Fibrinogen beta chain (Homo sapiens), P02675; FP displacement of FITC-Tn7 peptide from fibrin DD(E); 0% = median of compound wells per plate; inhibition, % at 8.3 µM; actives 0.13% (n = 370,000);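 active means inhibition above the mean of compounds falling within the control limits plus 3 SD of them, cut at about 14% in these data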;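 further: 0% = plate median of compound wells and 100% = 10 µM Aha-Tn7 peptide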
#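 Assay system: Human fibrin DD(E) protein | Medium: Tris buffer with calcium and detergent, pH 7.8 | Reagent: 0.1 µM fluorescent Tn7 | Compound dosing: Single point at 8.3 µM | Times: 10 min preincubation, 3 h with tracer, room temperature | Detection: Fluorescence polarization of the labelled Tn7 tracer | Controls: Aha-Tn7 high control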
# DDE Tn6 FP inh = inhibitors of Tn6 peptide binding to fibrin DD(E), primary screen, biochemical, fluorescence polarization, human fibrin, Tn6 probe | Fibrin DD(E) TRITC-Tn6 fluorescence polarization displacement | inhibition, % at 8.3 µM | actives 0.21% (n = 370,000);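 active means inhibition above a per-campaign cutoff: mean of compounds within control limits plus 3 SD, cut at about 15% in these data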;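 further: 0% = median of all compound wells on the plate and 100% = blocking peptide control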
# ADAM10 confirm = human ADAM10 inhibitors, confirmation, biochemical, QFRET, triplicate; inhibition, % at 6.95 µM; ADAM10 QFRET peptide cleavage, EDANS fluorescence; actives 1% (n = 2,100); AID 743208, 2013; shares compounds with ADAM10 inh;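 active means inhibition above about 20% chosen separately for each screening run, limit read from the data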;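 further: 0% = DMSO wells and 100% = marimastat wells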
# ADAM17 counter = ADAM17 inhibitors, counter-screen for ADAM10 exosite inhibitor project, biochemical, QFRET, high throughput; shares compounds with ADAM10 inh; actives 0.5% (n = 2,100); ADAM17 QFRET peptide cleavage, EDANS fluorescence; inhibition, % at 6.95 µM;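 active means mean triplicate inhibition above the solvent-only control wells' mean plus 3 SD, cut at about 12% in these data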;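 further: 0% = DMSO wells and 100% = marimastat wells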
# * hit, by the source's call; i = inactive; x = no result given. An excerpt weighted towards active compounds, which were near 2.3% of everything screened.
SMILES,PLC-gamma1 inh,ADAM10 inh,ADAM17 inh,PLC-beta3 inh,DDE Tn7 FP inh,DDE Tn6 FP inh,ADAM10 confirm,ADAM17 counter
CCC(NS(=O)(=O)c1ccc(C)cc1)C(=O)N1CCN(c2ccccn2)CC1 (centres undefined),3,80*,-1,3,2,5,2,1
COc1cc(-c2n[nH]c(=S)n2-c2ccc(C)cc2)cc(OC)c1OC,-5,-9,-3,-6,-3,5,x,x
CCOc1cc(/C=N/NC(=O)c2cccc([N+](=O)[O-])c2)ccc1OS(=O)(=O)c1ccccc1,8,28*,6,6,3,1,4,1
COC(=O)[C@@H]1C[C@@]2(c3ccccc3)c3ccccc3N(S(=O)(=O)c3ccccc3)[C@H]2N1C(=O)CNC1CCCCC1,5,6,2,4,3,1,x,x
C[C@@H]1CN([C@@H](C)COC(=O)C(C)(C)C)C(=O)c2cc(NC(=O)Nc3ccccc3)ccc2O[C@@H](C)CCCCO[C@H]1CN(C)S(=O)(=O)c1ccc(F)cc1,3,25*,6,5,-5,-16,15,5
COCCCN1C(=O)[C@H](CC(=O)NCc2ccccc2)[C@]2(C(=O)OC)CCCCC=C12,7,5,1,0,2,-2,x,x
Cc1ccc(Sc2ccc([N+](=O)[O-])cc2[N+](=O)[O-])nc1,4,4,-2,4,4,-2,x,x
O=C(CSc1nnc(COc2ccc(Cl)cc2)n1Cc1ccco1)Nc1ccc2c(c1)OCO2,2,16,8,2,-2,6,x,x
Cc1nnc(N/N=C/c2c(Cl)cccc2Cl)n1N,5,-4,-4,5,7,6,x,x
COc1ccc(CC(=O)N[C@@H]2c3ccccc3CC[C@H]2OCc2ccccc2)cc1,3,2,0,1,0,-5,x,x
COc1ccc(-c2c(Cc3ccccc3)nc(NC(=O)c3ccccc3F)n2C)cc1,-2,-1,2,-6,3,-3,x,x
C/C(=N/NC(=O)c1ccc(C)s1)c1ccncc1,-2,21*,-115,-10,-1,-2,0,0
CC(C)(C)c1ccc(-c2nnc3sc(COc4ccccc4)nn23)cc1,-1,1,0,2,6,5,x,x
Cc1ccccc1-n1nc(-c2ccc(N)cc2)cc1N,-23,42*,6,-33,0,-4,3,0
O=C(NCCc1nc2ccccc2[nH]1)/C(=C/c1ccc2c(c1)OCO2)NC(=O)c1ccc(Cl)cc1Cl,2,22*,3,0,0,0,32*,6
O=C(COC(=O)c1cc(-c2cccs2)nn1-c1ccccc1)Nc1ccc(Cl)c([N+](=O)[O-])c1,3,21*,7,2,0,-4,6,2
CCCn1c(C(CO)Nc2nc(-c3cccc(Br)c3)cs2)nc2ccccc21 (centres undefined),1,22*,9,1,3,1,10,3
O=C(N[C@@H](Cc1ccccc1)C(=O)OCc1ccccc1)c1nc[nH]c1C(=O)N1CCc2ccccc2C1,-3,20*,9.3*,1,-6,-4,3,2
C#CCN1CC(N2CCN(CCO)CC2)CS1(=O)=O (centres undefined),1,-4,-1,0,1,8,x,x
COc1ccc(NC(=O)CSc2nc3c([nH]c4ccccc43)c(=O)n2C)cc1,1,57*,0,4,-1,-11,4,0
COc1ccccc1CCC(=O)Nc1cccc(S(=O)(=O)N2CCCCCC2)c1,3,23*,7,-2,2,1,2,0
O=C(C(=Cc1ccc(O)cc1)c1ccccc1)c1ccccc1,11*,30*,8,1,-6,-7,8,2
O=C(Nc1ccccc1)c1nc[nH]c1C(=O)NCc1ccccc1,2,24*,8,1,-2,-1,2,1
CN(Cc1ccccc1)C(=O)c1[nH]cnc1C(=O)N[C@@H](Cc1ccccc1)C(=O)OC(C)(C)C,4,23*,8,3,-5,2,0,1
COc1ccc(NC(=O)c2cnc3sccn3c2=O)cc1,-4,-1,-1,-8,3,8,x,x
SMILES,PLC-gamma1 inh,ADAM10 inh,ADAM17 inh,PLC-beta3 inh,DDE Tn7 FP inh,DDE Tn6 FP inh,ADAM10 confirm,ADAM17 counter
O=C1/C(=C/c2cccs2)SC(=S)N1CCCC(=O)N(CCO)c1ccccc1,5,24*,1,-3,4,4,0,1
CC(=O)Nc1nc2ncccn2c1-c1ccc(F)c(F)c1,i,i,-367,i,4,4,x,x
CC(C)n1nccc1N(Cc1ccc(Cl)cc1)S(=O)(=O)c1ccccc1,8,28*,6,0,-2,0,2,1
O=C(NC1CCCCN(Cc2cccc(C(F)(F)F)c2)C1=O)c1c(F)cccc1F (centres undefined),-1,-2,-1,1,6,-12,x,x
CC(=O)c1c(C)nc2sc3c(=N)n(N)cnc3c2c1-c1ccc(Cl)cc1,-9,21*,1,-15,3,-3,3,1
CCN1C(=O)[C@H]2[C@@H](c3ccc(-c4cccc(Cl)c4)cc3)N[C@@](C)(C(=O)OC)[C@H]2C1=O,-3,24*,5,2,2,-8,-1,0
CCn1c2ccccc2c2cc(C=Nn3c(-c4ccccn4)n[nH]c3=S)ccc21,-367,-80,-20,-477,1,-3,x,x
Clc1ccc(CSc2nnc(CNc3cccc(Cl)c3)o2)cc1,-5,20*,5,-4,-1,1,6,2
CCOC(=O)c1c(NC(=O)CSc2nnnn2C)sc(C)c1-c1ccc(C)cc1,0,26*,6,-5,-1,-15,9,3
